{
  "source": "ChEMBL document CHEMBL4041502",
  "about": "“Zoanthamine-Type Alkaloids from the Zoanthid Zoanthus kuroshio Collected in Taiwan and Their Effects on Inflammation” (2016)",
  "key": {"Neutrophil [1]": {"system": "Neutrophil", "experiment": "Anti-inflammatory activity in human neutrophils assessed as inhibition of fMLP/CB-induced elastase release at 10 uM using MeO-Suc-Ala-Ala-Pro-Val-p-nitroanilide as a substrate pretreated for 5 mins followed by fMLP/CB addition relative to control", "format": "functional", "outline": "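Neutrophils from healthy donors aged 20−35 (venipuncture), equilibrated at 37 °C for 2 min with 100 μM MeO-Suc-Ala-Ala-Pro-Val-p-nitroanilide, then exposed to compound 5 min. Stimulus: 100 nM fMLP plus 0.5 μg/mL cytochalasin B. Elastase release followed continuously at 405 nm. Percent inhibition at 10 μM versus control, mean ± SEM (n = 3, 4).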"}, "Neutrophil [2]": {"system": "Neutrophil", "experiment": "Anti-inflammatory activity in human neutrophils assessed as inhibition of fMLP/CB-induced superoxide anion production by measuring reduction of ferricytochrome c at 10 uM pretreated for 5 mins followed by fMLP/CB addition measured after 10 mins by spectrophotometric method relative to control", "format": "functional", "outline": "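Donor neutrophils (healthy, 20−35 y) held 2 min at 37 °C in 0.5 mg/mL ferricytochrome c with 1 mM Ca2+, then 5 min with compound, then fMLP 100 nM/cytochalasin B 1 μg/mL for 10 min. Continuous 550 nm read with stirring. SOD-inhibitable (100 U/mL) difference converted using ε = 21.1/mM/10 mm. Inhibition % at 10 μM, mean ± SEM (n = 3, 4).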"}},
  "data": [
    {"smiles": "CC1=CC(=O)[C@@H]2[C@@H](C1)C13C=C4N5C[C@H]6C[C@H](C)C[C@]5(CC[C@@]4(C)[C@]4(COC(=O)C4)[C@H]1[C@@](O)(OC3)[C@@H]2C)O6", "values": [
      {"measurement": "inhibition at 10 µM", "setting": "Neutrophil [1]", "value": 17, "unit": "%"},
      {"measurement": "inhibition at 10 µM", "setting": "Neutrophil [2]", "value": 17, "unit": "%"}
    ]},
    {"smiles": "CC1=CC(=O)[C@@H]2[C@@H](C1)C13C=C4N5C[C@H]6C[C@H](C)[C@@H](I)[C@]5(CC[C@@]4(C)[C@]4(COC(=O)C4)[C@H]1[C@@](O)(OC3)[C@@H]2C)O6", "values": [
      {"measurement": "inhibition at 10 µM", "setting": "Neutrophil [1]", "value": 43, "unit": "%"},
      {"measurement": "inhibition at 10 µM", "setting": "Neutrophil [2]", "value": 24, "unit": "%"}
    ]},
    {"smiles": "CC1=CC(=O)[C@@H]2[C@@H](C1)[C@]13CO[C@@]4([C@H]1O)N1C[C@H]5C[C@H](C)C[C@@]1(O5)[C@@H](O)C[C@@]4(C)[C@]1(COC(=O)C1)[C@H]3C(=O)[C@@H]2C", "values": [
      {"measurement": "inhibition at 10 µM", "setting": "Neutrophil [1]", "value": 27, "unit": "%"},
      {"measurement": "inhibition at 10 µM", "setting": "Neutrophil [2]", "value": 11, "unit": "%"}
    ]},
    {"smiles": "CC1=CC(=O)[C@H]2[C@@H](C1)[C@]13CO[C@@]4([C@H]1O)N1C[C@H]5C[C@H](C)C[C@]1(CC[C@@]4(C)[C@]1(COC(=O)C1)[C@H]3C(=O)[C@@H]2C)O5", "values": [
      {"measurement": "inhibition at 10 µM", "setting": "Neutrophil [1]", "value": 13, "unit": "%"},
      {"measurement": "inhibition at 10 µM", "setting": "Neutrophil [2]", "value": 15, "unit": "%"}
    ]},
    {"smiles": "CC1=CC(=O)[C@H]2[C@@H](C1)[C@]13CO[C@@]4(C1=O)N1C[C@H]5C[C@H](C)C[C@]1(CC[C@@]4(C)[C@]1(COC(=O)C1)[C@H]3C(=O)[C@@H]2C)O5", "values": [
      {"measurement": "inhibition at 10 µM", "setting": "Neutrophil [1]", "value": 23, "unit": "%"},
      {"measurement": "inhibition at 10 µM", "setting": "Neutrophil [2]", "value": 14, "unit": "%"}
    ]},
    {"smiles": "CC1=CC(=O)[C@@H]2[C@@H](C1)[C@]13CO[C@@]4([C@H]1Cl)N1C[C@H]5C[C@H](C)C[C@]1(CC[C@@]4(C)[C@]1(COC(=O)C1)[C@H]3C(=O)[C@@H]2C)O5", "values": [
      {"measurement": "inhibition at 10 µM", "setting": "Neutrophil [1]", "value": 25, "unit": "%"},
      {"measurement": "inhibition at 10 µM", "setting": "Neutrophil [2]", "value": 23, "unit": "%"}
    ]},
    {"smiles": "CC1=CC(=O)[C@@H]2[C@@H](C1)[C@]1(C)C=C3N4C[C@H]5C[C@H](C)C[C@]4(CC[C@@]3(C)[C@]3(COC(=O)C3)[C@H]1C(=O)[C@@H]2C)O5", "values": [
      {"measurement": "inhibition at 10 µM", "setting": "Neutrophil [1]", "value": 30, "unit": "%"},
      {"measurement": "inhibition at 10 µM", "setting": "Neutrophil [2]", "value": 18, "unit": "%"}
    ]},
    {"smiles": "CC1=CC(=O)[C@@H]2[C@@H](C1)C13C=C4N5C[C@@H]6O[C@@]5(CC[C@@]4(C)[C@]4(COC(=O)C4)[C@H]1[C@@](O)(OC3)[C@@H]2C)C[C@@H](C)[C@@H]6O", "values": [
      {"measurement": "inhibition at 10 µM", "setting": "Neutrophil [1]", "value": 25, "unit": "%"},
      {"measurement": "inhibition at 10 µM", "setting": "Neutrophil [2]", "value": 14, "unit": "%"}
    ]},
    {"smiles": "CO[C@@H]1[C@@H](C)C[C@@H]2CN3[C@@]1(CC[C@@]1(C)[C@]4(COC(=O)C4)[C@H]4C(=O)[C@H](C)[C@@H]5C(=O)C=C(C)C[C@H]5[C@@]45CO[C@@]31C5=O)O2", "values": [
      {"measurement": "inhibition at 10 µM", "setting": "Neutrophil [1]", "value": 33, "unit": "%"},
      {"measurement": "inhibition at 10 µM", "setting": "Neutrophil [2]", "value": 20, "unit": "%"}
    ]},
    {"smiles": "CC1=CC(=O)[C@@H]2[C@@H](C1)[C@]13CO[C@@]4(C1=O)N1C[C@H]5C[C@H](C)C[C@]1(CC[C@@]4(C)[C@]1(COC(=O)C1)[C@H]3C(=O)[C@@H]2C)O5", "values": [
      {"measurement": "inhibition at 10 µM", "setting": "Neutrophil [1]", "value": 27, "unit": "%"},
      {"measurement": "inhibition at 10 µM", "setting": "Neutrophil [2]", "value": 7, "unit": "%"}
    ]},
    {"smiles": "CC1=CC(=O)[C@@H]2[C@@H](C1)[C@]13CO[C@@]4([C@H]1O)N1C[C@H]5C[C@H](C)C[C@]1(CC[C@@]4(C)[C@]1(COC(=O)C1)[C@H]3C(=O)[C@@H]2C)O5", "values": [
      {"measurement": "inhibition at 10 µM", "setting": "Neutrophil [1]", "value": 6, "unit": "%"},
      {"measurement": "inhibition at 10 µM", "setting": "Neutrophil [2]", "value": 9, "unit": "%"}
    ]},
    {"smiles": "CC1=CC(=O)[C@@H]2[C@@H](C1)[C@]13CO[C@@]4(C1=O)N1C[C@H]5C[C@H](C)C[C@@]1(O5)[C@@H](O)C[C@@]4(C)[C@]1(COC(=O)C1)[C@H]3C(=O)[C@@H]2C", "values": [
      {"measurement": "inhibition at 10 µM", "setting": "Neutrophil [1]", "value": 15, "unit": "%"},
      {"measurement": "inhibition at 10 µM", "setting": "Neutrophil [2]", "value": 13, "unit": "%"}
    ]},
    {"smiles": "O=c1cc(N2CCOCC2)oc2c(-c3ccccc3)cccc12", "note": "[LY-294002]", "values": [
      {"measurement": "inhibition at 10 µM", "setting": "Neutrophil [1]", "value": 73, "unit": "%"},
      {"measurement": "inhibition at 10 µM", "setting": "Neutrophil [2]", "value": 99, "unit": "%"}
    ]}
  ]
}
